Laboratory results from PMC6713505 (Science Advances, 2019).

Columns and labels:
[1] = test system: FL transporter-2 (Blon_2202–2204); assay type: cell-based, B. infantis JCM 1222^T; conditions: for change in concentration of each HMO in culture supernatant (consumption): MS554 expressing FL transporter-2, growth on 0.5% (w/v) purified HMO mixture
How it was run: (§1)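 The host was B. longum 105-A ΔlnbX ΔgltA carrying pMSK65, which encodes intracellular HMO-degrading exo-glycosidases. It was transformed with the transporter gene cluster or an empty vector. Cultures grew anaerobically at 37°C in MRS-CS with 0.5% (w/v) purified HMO mixture, Lac, 2′-FL, 3-FL, LDFT or LNFP I. OD600 was followed in technical duplicates. Supernatant HMOs were fluorescence-labelled and measured by HPLC against a maltoheptaose internal standard, in technical triplicates; means ± SD.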

[2] = test system: FL transporter-1 (Blon_0341–0343); assay type: cell-based, B. infantis JCM 1222^T; conditions: for change in concentration of each HMO in culture supernatant (consumption): MS554 expressing FL transporter-1, growth on 0.5% (w/v) purified HMO mixture
How it was run: as §1

[3] = test system: B. infantis JCM 1222^T; assay type: cell-based; conditions: 0.5% (w/v) sugar
How it was run: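 B. infantis JCM 1222T wild type and FL transporter mutants were grown anaerobically at 37°C in MRS-CS broth (0.34% w/v sodium ascorbate, 0.02% w/v cysteine-HCl). Each broth carried 0.5% (w/v) of Gal, 2′-FL, 3-FL, LDFT, LNFP I or purified HMO mixture. The HMO mixture was purified from pooled breast milk and contained 2% (w/w) Lac impurity. Growth was followed over time in biological duplicates, reported as means ± SD.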

Molecule | change in concentration of each HMO in culture supernatant (consumption) [1] | change in concentration of each HMO in culture supernatant (consumption) [2] | growth on sugar as carbon source ([1]; MS554 expressing FL transporter-2, 0.5% (w/v) sugar, OD600) | growth on sugar as carbon source ([2]; MS554 expressing FL transporter-1, 0.5% (w/v) sugar, OD600) | growth of WT and the four mutants of B. infantis [3]
CC(=O)N[C@H]1[C@H](O[C@H]2[C@@H](O)[C@@H](CO)O[C@@H](O[C@@H]([C@H](O[C@@H]3O[C@@H](C)[C@@H](O)[C@@H](O)[C@@H]3O)[C@@H](O)C=O)[C@H](O)CO)[C@@H]2O)O[C@H](CO)[C@@H](O[C@@H]2O[C@@H](C)[C@@H](O)[C@@H](O)[C@@H]2O)[C@@H]1O[C@@H]1O[C@H](CO)[C@H](O)[C@H](O)[C@H]1O [LNDFH II] | invariant | invariant | – | – | –
OC[C@H]1O[C@@H](O[C@H]2[C@H](O)[C@@H](O)C(O)O[C@@H]2CO)[C@H](O)[C@@H](O)[C@H]1O (mixture of isomers) [Lac, lactose] | – | – | indistinguishable from the control strain | indistinguishable from the control strain | –
CC(=O)N[C@H]1[C@H](O[C@H]2[C@@H](O)[C@@H](CO)O[C@@H](O[C@H]3[C@H](O)[C@@H](O)C(O)O[C@@H]3CO)[C@@H]2O)O[C@H](CO)[C@@H](O)[C@@H]1O[C@@H]1O[C@H](CO)[C@H](O)[C@H](O)[C@H]1O (some centres unmarked) [LNT, lacto-N-tetraose] | invariant | invariant | – | – | –
O=C[C@H](O)[C@@H](O)[C@@H](O)[C@H](O)CO [Gal, galactose] | – | – | – | – | grew at similar rates
CC(=O)N[C@H]1[C@H](O[C@H]2[C@@H](O)[C@@H](CO)O[C@@H](O[C@H]3[C@H](O)[C@@H](O)C(O)O[C@@H]3CO)[C@@H]2O)O[C@H](CO)[C@@H](O[C@@H]2O[C@H](CO)[C@H](O)[C@H](O)[C@H]2O)[C@@H]1O (mixture of isomers) [LNnT, lacto-N-neotetraose] | invariant | invariant | – | – | –
lacto-N-difucohexaose (LNDFH) I [LNDFH I] | invariant | invariant | – | – | –
